Test results as given in ChEMBL document CHEMBL5724801, “EUbOPEN Chemogenomics Library - Multiplex” (2024).
Where “and” joins values, the source holds several entries; their conditions need not be identical. Equal values may be shown once.

These compounds were tested on HEK-293T (assay: Multiplex assay against HEK293T). Details: human, 12 h, 1 µM, compound concentration 1 uM.
Format: toxicity, cell-based
Procedure, shortened: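 Values for tubulin, mitochondrial-mass and membrane-permeability phenotypes are per cents of cells with healthy nuclei. These cells were identified by CellPathfinder machine-learning gating of live cells that had been stained at seeding with Hoechst33342, BioTracker Green Microtubule Cytoskeleton Dye, MitoTracker Red and Annexin V Alexa Fluor 680 and imaged on a CQ1 microscope at 37°C and 5% CO2 after compound addition. The gating first set Hoechst high-intensity objects apart from normal cells, then split normal cells into healthy, pyknosed or fragmented nuclei, and pyknosed cells into mitotic or apoptotic.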

SMILES	Population Apoptotic (%)	Population Fragmented Nuclei (%)	Population Hoechst High Intensity Objects (%)	Population Membrane Permeable-Phenotype (%)	Population Mitochondria Different-Phenotype (%)	Population Mitotic Cells (%)	Population Normal (%)	Population Pyknosed Nuclei (%)	Total Cell Count	Population Healthy Nuclei (%)
CCC(=N\O)/C(C)=C/c1ccc(F)cc1 [A-079]	11.21% and 9.93%	3.75% and 3.83%	0%	0% and 2.86%	29.63% and 22.86%	88.79% and 90.07%	100%	31.1% and 77.05%	373 and 183	
O=c1nc2[nH]c3ccccc3nc-2c(=O)[nH]1 [ALLOXAZINE]	27% and 44%	8% and 4%	8% and 7%	0%	44% and 66%	72% and 55%	91% and 92%	13% and 15%	377 and 345	77% and 79%
CCCCC[C@H](O)/C=C/[C@H]1[C@H](O)CC(=O)[C@@H]1CCCCCCC(=O)O [ALPROSTADIL]	35% and 50%	7% and 6%	7% and 6%	0%	42% and 55%	64% and 49%	92% and 93%	13%	471 and 392	79% and 80%
COC(c1ccccc1)(c1ccccc1)[C@H](Oc1nc(C)cc(C)n1)C(=O)O [AMBRISENTAN]	38%	7%	6% and 11%	0%	53% and 63%	61%	93% and 88%	16% and 10%	249 and 326	75% and 81%

Same assay, conditions: human, 12 h, 1 µM, compound concentration 1 uM

SMILES	Population Tubulin-Different-Phenotype (%)
O=c1nc2[nH]c3ccccc3nc-2c(=O)[nH]1 [ALLOXAZINE]	33% and 25%
CCCCC[C@H](O)/C=C/[C@H]1[C@H](O)CC(=O)[C@@H]1CCCCCCC(=O)O [ALPROSTADIL]	28% and 18%
COC(c1ccccc1)(c1ccccc1)[C@H](Oc1nc(C)cc(C)n1)C(=O)O [AMBRISENTAN]	30% and 23%

Same assay, conditions: human, 12 h, 10 µM, compound concentration 10 uM

SMILES	Population Apoptotic (%)	Population Fragmented Nuclei (%)	Population Hoechst High Intensity Objects (%)	Population Membrane Permeable-Phenotype (%)	Population Mitotic Cells (%)	Population Normal (%)	Population Pyknosed Nuclei (%)	Total Cell Count	Population Healthy Nuclei (%)	Population Mitochondria Different-Phenotype (%)
CCC(=N\O)/C(C)=C/c1ccc(F)cc1 [A-079]	7.79% and 9.52%	0.57% and 1.59%	0.28% and 0.79%	0.51% and 0%	92.21% and 90.48%	99.72% and 99.21%	43.87% and 83.33%	352 and 127		
O=c1nc2[nH]c3ccccc3nc-2c(=O)[nH]1 [ALLOXAZINE]	40% and 60%	10% and 8%	5% and 15%	0%	59% and 40%	94% and 84%	18% and 20%	362 and 323	71% and 70%	53% and 67%
CCCCC[C@H](O)/C=C/[C@H]1[C@H](O)CC(=O)[C@@H]1CCCCCCC(=O)O [ALPROSTADIL]	33%	7%	6% and 9%	1% and 0%	66%	93% and 90%	14% and 17%	318 and 309	78% and 75%	48% and 64%
COC(c1ccccc1)(c1ccccc1)[C@H](Oc1nc(C)cc(C)n1)C(=O)O [AMBRISENTAN]	33% and 56%	8% and 5%	6% and 13%	0%	66% and 43%	93% and 86%	15% and 14%	383 and 262	76% and 80%	47% and 57%

Same assay, conditions: human, 12 h, 10 µM, compound concentration 10 uM

SMILES	Population Tubulin-Different-Phenotype (%)
O=c1nc2[nH]c3ccccc3nc-2c(=O)[nH]1 [ALLOXAZINE]	31% and 20%
CCCCC[C@H](O)/C=C/[C@H]1[C@H](O)CC(=O)[C@@H]1CCCCCCC(=O)O [ALPROSTADIL]	33% and 30%
COC(c1ccccc1)(c1ccccc1)[C@H](Oc1nc(C)cc(C)n1)C(=O)O [AMBRISENTAN]	23% and 18%

Same assay, conditions: human, 24 h, 1 µM, compound concentration 1 uM

SMILES	Population Apoptotic (%)	Population Fragmented Nuclei (%)	Population Healthy Nuclei (%)	Population Hoechst High Intensity Objects (%)	Population Membrane Permeable-Phenotype (%)	Population Mitochondria Different-Phenotype (%)	Population Mitotic Cells (%)	Population Normal (%)	Population Tubulin-Different-Phenotype (%)	Population Pyknosed Nuclei (%)
CCC(=N\O)/C(C)=C/c1ccc(F)cc1 [A-079]	14.77% and 10.19%	4.65% and 2.11%	80.21% and 41.05%	0%	1.72% and 1.28%	15.02% and 6.41%	85.23% and 89.81%	100%	7.73% and 3.85%	
O=c1nc2[nH]c3ccccc3nc-2c(=O)[nH]1 [ALLOXAZINE]	22% and 33%	10% and 7%	76% and 83%	4% and 7%	0%	24% and 41%	77% and 66%	95% and 92%	19% and 12%	12% and 8%
CCCCC[C@H](O)/C=C/[C@H]1[C@H](O)CC(=O)[C@@H]1CCCCCCC(=O)O [ALPROSTADIL]	35% and 34%	9% and 6%	79% and 85%	3% and 4%	1% and 0%	22% and 35%	64% and 65%	96% and 95%	15% and 14%	10% and 8%
COC(c1ccccc1)(c1ccccc1)[C@H](Oc1nc(C)cc(C)n1)C(=O)O [AMBRISENTAN]	37% and 43%	9%	76% and 82%	4% and 7%	1% and 0%	30% and 39%	62% and 56%	95% and 92%	19% and 16%	14% and 8%

Same assay, conditions: human, 24 h, 1 µM, compound concentration 1 uM

SMILES	Total Cell Count
O=c1nc2[nH]c3ccccc3nc-2c(=O)[nH]1 [ALLOXAZINE]	504 and 391
CCCCC[C@H](O)/C=C/[C@H]1[C@H](O)CC(=O)[C@@H]1CCCCCCC(=O)O [ALPROSTADIL]	605 and 526
COC(c1ccccc1)(c1ccccc1)[C@H](Oc1nc(C)cc(C)n1)C(=O)O [AMBRISENTAN]	313 and 404

Same assay, conditions: human, 24 h, 10 µM, compound concentration 10 uM

SMILES	Population Apoptotic (%)	Population Fragmented Nuclei (%)	Population Healthy Nuclei (%)	Population Hoechst High Intensity Objects (%)	Population Membrane Permeable-Phenotype (%)	Population Mitochondria Different-Phenotype (%)	Population Mitotic Cells (%)	Population Normal (%)	Population Pyknosed Nuclei (%)	Population Tubulin-Different-Phenotype (%)
CCC(=N\O)/C(C)=C/c1ccc(F)cc1 [A-079]	13.24% and 15.38%	1.47% and 1.14%	73.48% and 39.77%	0.18% and 0.56%	0.75% and 0%	16.04% and 8.57%	86.76% and 84.62%	99.82% and 99.44%	25.05% and 59.09%	
O=c1nc2[nH]c3ccccc3nc-2c(=O)[nH]1 [ALLOXAZINE]	27% and 50%	9%	77% and 72%	6% and 15%	0%	34% and 48%	72% and 50%	93% and 84%	12% and 17%	21% and 16%
CCCCC[C@H](O)/C=C/[C@H]1[C@H](O)CC(=O)[C@@H]1CCCCCCC(=O)O [ALPROSTADIL]	32% and 36%	11% and 7%	76% and 79%	2% and 8%	0%	26% and 50%	67% and 63%	97% and 91%	12%	23% and 22%
COC(c1ccccc1)(c1ccccc1)[C@H](Oc1nc(C)cc(C)n1)C(=O)O [AMBRISENTAN]	30% and 44%	10% and 8%	73% and 78%	4% and 12%	0%	34% and 41%	69% and 55%	95% and 87%	15% and 12%	18% and 17%

Same assay, conditions: human, 24 h, 10 µM, compound concentration 10 uM

SMILES	Total Cell Count
O=c1nc2[nH]c3ccccc3nc-2c(=O)[nH]1 [ALLOXAZINE]	491 and 371
CCCCC[C@H](O)/C=C/[C@H]1[C@H](O)CC(=O)[C@@H]1CCCCCCC(=O)O [ALPROSTADIL]	439 and 345
COC(c1ccccc1)(c1ccccc1)[C@H](Oc1nc(C)cc(C)n1)C(=O)O [AMBRISENTAN]	441 and 318

Same assay, conditions: human, 48 h, 1 µM, compound concentration 1 uM

SMILES	Population Apoptotic (%)	Population Fragmented Nuclei (%)	Population Healthy Nuclei (%)	Population Hoechst High Intensity Objects (%)	Population Membrane Permeable-Phenotype (%)	Population Mitochondria Different-Phenotype (%)	Population Mitotic Cells (%)	Population Normal (%)	Population Pyknosed Nuclei (%)	Population Tubulin-Different-Phenotype (%)
CCC(=N\O)/C(C)=C/c1ccc(F)cc1 [A-079]	8.9% and 17.46%	5.91% and 2.96%	84.62% and 78.4%	0% and 0.29%	6.52% and 3.4%	8.82% and 9.06%	91.1% and 82.54%	100% and 99.71%	9.47% and 18.64%	
O=c1nc2[nH]c3ccccc3nc-2c(=O)[nH]1 [ALLOXAZINE]	32% and 27%	14% and 11%	77% and 82%	3% and 4%	1% and 0%	18% and 26%	67% and 72%	96% and 95%	8% and 6%	13% and 12%
CCCCC[C@H](O)/C=C/[C@H]1[C@H](O)CC(=O)[C@@H]1CCCCCCC(=O)O [ALPROSTADIL]	32% and 13%	13% and 16%	79% and 77%	2% and 3%	2% and 0%	12% and 21%	67% and 86%	97% and 96%	7% and 6%	11% and 12%
COC(c1ccccc1)(c1ccccc1)[C@H](Oc1nc(C)cc(C)n1)C(=O)O [AMBRISENTAN]	27% and 40%	17% and 12%	72% and 80%	2% and 3%	3% and 0%	22% and 23%	72% and 59%	97% and 96%	10% and 7%	13% and 10%

Same assay, conditions: human, 48 h, 1 µM, compound concentration 1 uM

SMILES	Total Cell Count
O=c1nc2[nH]c3ccccc3nc-2c(=O)[nH]1 [ALLOXAZINE]	773 and 636
CCCCC[C@H](O)/C=C/[C@H]1[C@H](O)CC(=O)[C@@H]1CCCCCCC(=O)O [ALPROSTADIL]	1005 and 714
COC(c1ccccc1)(c1ccccc1)[C@H](Oc1nc(C)cc(C)n1)C(=O)O [AMBRISENTAN]	600 and 605

Same assay, conditions: human, 48 h, 10 µM, compound concentration 10 uM

SMILES	Population Apoptotic (%)	Population Fragmented Nuclei (%)	Population Healthy Nuclei (%)	Population Hoechst High Intensity Objects (%)	Population Membrane Permeable-Phenotype (%)	Population Mitochondria Different-Phenotype (%)	Population Mitotic Cells (%)	Population Normal (%)	Population Pyknosed Nuclei (%)	Population Tubulin-Different-Phenotype (%)
CCC(=N\O)/C(C)=C/c1ccc(F)cc1 [A-079]	8.2% and 20.78%	3.08% and 0.64%	85.54% and 50%	0% and 0.64%	3.82% and 1.28%	18.43% and 25.64%	91.8% and 79.22%	100% and 99.36%		
O=c1nc2[nH]c3ccccc3nc-2c(=O)[nH]1 [ALLOXAZINE]	29% and 48%	15% and 14%	76% and 78%	3% and 4%	0%	17% and 28%	70% and 51%	96% and 95%	7% and 6%	11% and 14%
CCCCC[C@H](O)/C=C/[C@H]1[C@H](O)CC(=O)[C@@H]1CCCCCCC(=O)O [ALPROSTADIL]	25% and 20%	15% and 14%	76% and 79%	2%	1% and 0%	17% and 30%	75% and 80%	97%	7% and 6%	15% and 14%
COC(c1ccccc1)(c1ccccc1)[C@H](Oc1nc(C)cc(C)n1)C(=O)O [AMBRISENTAN]	26% and 53%	14%	77% and 79%	2% and 7%	1% and 0%	18% and 27%	73% and 46%	97% and 92%	8% and 5%	13% and 15%

Same assay, conditions: human, 48 h, 10 µM, compound concentration 10 uM

SMILES	Total Cell Count
O=c1nc2[nH]c3ccccc3nc-2c(=O)[nH]1 [ALLOXAZINE]	700 and 531
CCCCC[C@H](O)/C=C/[C@H]1[C@H](O)CC(=O)[C@@H]1CCCCCCC(=O)O [ALPROSTADIL]	685 and 537
COC(c1ccccc1)(c1ccccc1)[C@H](Oc1nc(C)cc(C)n1)C(=O)O [AMBRISENTAN]	711 and 480
